Experimental data published in ChEMBL document CHEMBL1122643, “Alpha-adrenoreceptor reagents. 2. Effects of modification of the 1,4-benzodioxan ring system on alpha-adrenoreceptor activity” (J Med Chem, 1984).
Activity calls are given as the source filed them. The rule behind the calls is not given here.

Experiments:
[1] = target: T1, Alpha-2 adrenergic receptor (Mus musculus) (UniProt P30545+Q01338+Q01337); assay: Ability to antagonize the inhibitory effect of clonidine on the mouse vas deferens is the presynaptic alpha-2 adrenergic receptor antagonist potency relative to idazoxan = 1.; format: functional, tissue-based
In short: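 Male adult mouse vasa deferentia (MFI >30 g), 0.5 g initial tension, Mg-free Krebs, 30 °C, 95% O2/5% CO2. Field stimulation at 0.1 Hz, 3-ms pulses, 100-140 V set to give ~100-mg twitch, recorded isometrically.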

[2] = Selectivity between pre- and post-synaptic sites of action.; format: functional
[3] = target: T1, Alpha-2 adrenergic receptor (Mus musculus); assay: Presynaptic alpha-2 adrenergic receptor from mouse vas deferens agonistic activity relative to clonidine = 1.; format: functional, tissue-based
In short: (§1)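 Isolated tissue agonist test, potency compared directly with the standard in the same experiment. Standard dose-response curves were run before and after the test compound's curve. Rat anococcygeus (male Sprague-Dawley, 200-250 g; Krebs, 30 °C, 95% O2/5% CO2) was compared with phenylephrine. Field-stimulated mouse vas deferens (0.1 Hz, Mg-free Krebs, 30 °C) was compared with clonidine.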

[4] = target: T2, Adrenergic receptor alpha-1 (Rattus norvegicus) (UniProt P15823+P23944+P43140); assay: Agonism at Alpha-1 adrenoceptor determined in rat anococcygeus preparation; Inactive.; format: functional; in short: as §1
[5] = target: T2, Adrenergic receptor alpha-1 (Rattus norvegicus); assay: In vitro inhibition of the contractile effect of phenylephrine on the isolated rat anococcygeus; potency relative to idazoxan.; format: functional
[6] = target: T2, Adrenergic receptor alpha-1 (Rattus norvegicus); assay: Agonism in vitro at Alpha-1 adrenoceptor determined in rat anococcygeus preparation.; format: functional; in short: as §1
[7] = target: T1, Alpha-2 adrenergic receptor (Mus musculus); assay: Presynaptic alpha-2 adrenergic receptor agonistic activity in mouse vas deferens relative to clonidine; format: functional, tissue-based; in short: as §1
[8] = target: T2, Adrenergic receptor alpha-1 (Rattus norvegicus); assay: In vitro inhibition of the contractile effect of phenylephrine on the isolated rat anococcygeus; potency relative to idazoxan; Inactive.; format: functional
[9] = target: T3, Alpha-2 adrenergic receptor (Mus musculus, UniProt P30545+Q01338+Q01337); assay: Alpha-2 adrenergic receptor […] in mouse vas deferens relative to clonidine; format: functional, tissue-based; in short: as §1
T3 sequence (P30545 whole entry): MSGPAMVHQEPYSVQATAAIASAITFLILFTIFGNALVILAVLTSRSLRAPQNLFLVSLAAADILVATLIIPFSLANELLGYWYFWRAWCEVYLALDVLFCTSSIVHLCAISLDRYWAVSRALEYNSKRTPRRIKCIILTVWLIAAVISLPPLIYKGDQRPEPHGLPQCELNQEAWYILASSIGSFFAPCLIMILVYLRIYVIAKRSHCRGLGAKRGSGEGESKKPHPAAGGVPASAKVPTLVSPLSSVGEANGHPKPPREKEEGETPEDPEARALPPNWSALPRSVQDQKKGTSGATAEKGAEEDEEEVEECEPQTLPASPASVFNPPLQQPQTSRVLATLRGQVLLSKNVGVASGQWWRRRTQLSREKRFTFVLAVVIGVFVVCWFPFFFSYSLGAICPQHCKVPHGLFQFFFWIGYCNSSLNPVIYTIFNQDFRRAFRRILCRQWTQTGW
T3 sequence (Q01338 whole entry): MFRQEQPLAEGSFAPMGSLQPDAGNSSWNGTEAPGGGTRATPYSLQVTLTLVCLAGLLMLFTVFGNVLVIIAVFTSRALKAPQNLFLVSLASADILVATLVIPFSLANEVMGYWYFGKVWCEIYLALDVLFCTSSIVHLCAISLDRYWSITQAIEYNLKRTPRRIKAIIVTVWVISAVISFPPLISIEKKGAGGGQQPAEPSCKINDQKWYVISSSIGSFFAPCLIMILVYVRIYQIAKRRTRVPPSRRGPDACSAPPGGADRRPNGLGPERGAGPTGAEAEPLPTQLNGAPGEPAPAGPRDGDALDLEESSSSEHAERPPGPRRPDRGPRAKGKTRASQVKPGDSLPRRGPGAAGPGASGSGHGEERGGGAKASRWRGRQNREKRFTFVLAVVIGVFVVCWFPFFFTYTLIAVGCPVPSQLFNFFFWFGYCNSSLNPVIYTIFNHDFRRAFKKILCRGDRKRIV
T3 sequence (Q01337 whole entry): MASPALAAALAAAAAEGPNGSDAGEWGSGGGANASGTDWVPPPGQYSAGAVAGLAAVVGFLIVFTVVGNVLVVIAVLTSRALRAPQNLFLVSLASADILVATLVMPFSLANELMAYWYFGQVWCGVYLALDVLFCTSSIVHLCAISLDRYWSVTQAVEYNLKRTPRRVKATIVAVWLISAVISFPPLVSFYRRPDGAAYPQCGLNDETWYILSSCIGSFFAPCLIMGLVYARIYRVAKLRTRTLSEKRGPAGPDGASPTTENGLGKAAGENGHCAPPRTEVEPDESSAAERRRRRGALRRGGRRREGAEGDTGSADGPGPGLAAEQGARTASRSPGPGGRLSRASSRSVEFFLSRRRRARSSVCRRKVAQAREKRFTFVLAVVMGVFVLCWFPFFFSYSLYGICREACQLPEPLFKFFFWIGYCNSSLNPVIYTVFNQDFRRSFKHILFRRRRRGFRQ

| Structure (SMILES) | Antagonist potency [1] | Ratio [2] | Agonist potency [3] | Agonist potency [4] | Antagonist potency [5] | Agonist potency [6] | Agonist potency [7] | Antagonist potency [8] | pA2 [9] |
| --- | --- | --- | --- | --- | --- | --- | --- | --- | --- |
| c1ccc(CCC2(C3=NCCN3)Cc3ccccc3O2)cc1 (configuration not stated) | 0.07 | 1 | inactive | inactive | 0.07 |  |  |  |  |
| Oc1ccc2c(c1)OC(C1=NCCN1)C2 (configuration not stated) | 0.04 |  |  |  |  | 1.5 | 0.02 | inactive |  |
| c1ccc2c(c1)CC(C1=NCCN1)CO2 (configuration not stated) | 0.01 | 0.01 | inactive | inactive | 1 |  |  |  |  |
| Cl.Clc1cccc2c1OC(C1=NCCN1)C2 (configuration not stated) | 0.64 | 0.64 | inactive | inactive | 1 |  |  |  | 7.64 |
| Cc1ccc2c(c1)CC(C1=NCCN1)O2 (configuration not stated) | 1 | 0.44 | inactive | inactive | 2.25 |  |  |  |  |
| Clc1cc(Cl)c2c(c1)CC(C1=NCCN1)O2 (configuration not stated) | 0.06 |  |  |  |  | 0.14 | < 0.0001 | inactive |  |
| COc1ccc2c(c1)OC(C1=NCCN1)C2 (configuration not stated) | 0.07 | 0.2 | inactive | inactive | 0.35 |  |  |  |  |
| Cc1cccc2c1OC(C1=NCCN1)C2.Cl (configuration not stated) | 1.6 | 2.4 | inactive | inactive | 0.67 |  |  |  | 8.22 |
| c1ccc2c(c1)OC(C1=NCCN1)O2 | 0.001 |  | inactive |  |  | 0.005 |  | inactive |  |
| Clc1ccc2c(c1Cl)OC(C1=NCCN1)C2 (configuration not stated) | 0.12 |  |  |  |  | 0.001 | 0.03 | inactive |  |
| Cc1ccc(C)c2c1CC(C1=NCCN1)O2 (configuration not stated) | 0.03 |  |  |  |  | 0.5 | 0.14 | inactive |  |
| c1ccc2c(c1)OCCC(C1=NCCN1)O2 (configuration not stated) | 0.04 |  | inactive |  |  | < 0.0005 |  | inactive |  |
| Clc1cccc2c1CC(C1=NCCN1)O2 (configuration not stated) | 2 |  | inactive |  |  | 1 |  | inactive |  |
| CC1c2ccccc2OC1C1=NCCN1 (configuration not stated) | 0.03 | 0.3 | inactive | inactive | 0.1 |  |  |  |  |
| Cl.c1ccc2c(c1)CC(C1=NCCN1)O2 (configuration not stated) | 1.7 | 10.6 | inactive |  | 0.16 | 0.01 |  |  | 8.35 |
| Oc1cccc2c1OC(C1=NCCN1)C2 (configuration not stated) | 0.04 |  | inactive |  |  | 0.24 |  | inactive |  |
| c1ccc2oc(C3=NCCN3)cc2c1 | 0.01 |  |  |  |  | < 0.001 | < 0.0003 |  |  |
| Cc1ccc2c(c1)OC(C1=NCCN1)C2 (configuration not stated) | 0.46 | 0.2 | inactive | inactive | 2.25 |  |  |  |  |
| Brc1ccc2c(c1)CC(C1=NCCN1)O2 (configuration not stated) | 0.2 |  |  |  |  | 0.026 | < 0.001 | inactive |  |
| c1ccc2c(c1)CCC(C1=NCCN1)O2 (configuration not stated) | 0.01 | 0.01 | inactive | inactive | 1 |  |  |  |  |
| c1ccc2c(c1)CC(C1=NCCN1)S2 (configuration not stated) | 0.1 | 0.14 |  | inactive | 0.69 |  | 0.001 |  |  |
| COc1cccc2c1OC(C1=NCCN1)C2 (configuration not stated) | 0.07 |  | inactive |  |  | 0.3 |  | inactive |  |
| Cc1cc(C)c2c(c1)CC(C1=NCCN1)O2 (configuration not stated) | 0.3 |  | inactive |  |  | 0.03 |  | inactive |  |
| CC(=O)c1ccc2c(c1)CC(C1=NCCN1)O2 (configuration not stated) | 0.003 |  | inactive |  |  | 0.02 |  | inactive |  |
| Cc1cccc2c1CC(C1=NCCN1)O2 (configuration not stated) | 0.1 |  |  |  |  | 1.3 | 0.2 | inactive |  |
| Fc1ccc2c(c1)CC(C1=NCCN1)O2 (configuration not stated) | 1.07 | 0.2 | inactive | inactive | 5.6 |  |  |  |  |
| CC1(C2=NCCN2)Oc2ccccc2O1 | 0.001 | 0.1 | inactive |  | 0.01 | 0.05 |  |  |  |
| Oc1ccc2c(c1)CC(C1=NCCN1)O2 (configuration not stated) | 0.02 |  |  |  |  | 0.25 | 0.02 | inactive |  |
| Cc1cc2c(cc1C)OC(C1=NCCN1)C2 (configuration not stated) | 0.7 | 0.8 | inactive | inactive | 0.9 |  |  |  |  |
| c1ccc2sc(C3=NCCN3)cc2c1 | 0.001 | 0.02 | inactive | inactive | 0.05 |  |  |  |  |
